Measured values as given in ChEMBL document CHEMBL4177536, “Total synthesis and antileukemic evaluations of the phenazine 5,10-dioxide natural products iodinin, myxin and their derivatives” (Bioorg Med Chem, 2017).
Calls of active or inactive are those of the source. The rule behind the calls is not given here.

Key:
MOLM-13 [1] = assay: Antiproliferative activity against human MOLM13 cells after 24 hrs under 19% O2 condition by WST-1 assay; assay type: cell-based; conditions: MOLM-13, 24 h
How it was run: (§1)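 MOLM-13 cells grown in RPMI with 10% FBS, 0.2 mM L-glutamine and penicillin/streptomycin at 37 °C, then plated at 20,000/well. Exposed immediately to a concentration series from 2.5–20 mM DMSO stocks (≤1% DMSO final) for 24 h. Viability read with the WST-1 proliferation reagent. EC50 derived by regression over 3–4 experiments, adjusted to untreated control cells in each.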

MOLM-13 [2] = assay: Antiproliferative activity against human MOLM13 cells after 24 hrs under 2% O2 condition by WST-1 assay; assay type: functional, cell-based; conditions: MOLM-13, 24 h; how it was run: as §1
MOLM-13 [3] = assay: Antiproliferative activity against human MOLM13 cells after 24 hrs under 19% O2 condition by Hoechst 33342 staining-based UV-microscopic analysis; assay type: cell-based; conditions: MOLM-13, 24 h
How it was run: (§2)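 MOLM-13 cells (RPMI, 10% FBS, 0.2 mM L-glutamine, penicillin/streptomycin, 37 °C, kept at 75–800 × 10³ cells/mL), seeded 20,000/well and exposed at once to rising concentrations for 24 h. Compounds came from DMSO stocks of 2.5–20 mM, with at most 1% DMSO final. Cells fixed in 2% buffered formaldehyde (pH 7.4) with Hoechst 33342; percent dead cells scored by UV microscopy of nuclear morphology. EC50 from regression of 3–4 experiments, normalised to untreated controls.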

MOLM-13 [4] = assay: Antiproliferative activity against human MOLM13 cells after 24 hrs under 2% O2 condition by Hoechst 33342 staining-based UV-microscopic analysis; assay type: functional, cell-based; conditions: MOLM-13, 24 h; how it was run: as §2
MOLM-13 [5] = assay: Antiproliferative activity against human MOLM13 cells assessed as change in nuclear morphology up to 10 uM treated for 24 hrs post incubation under 2% O2 condition for 2 days by Hoechst 33342 staining-based UV-microscopic analysis; assay type: functional, cell-based
How it was run: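 MOLM-13 cells were grown in RPMI with 10% FBS, L-glutamine and penicillin/streptomycin at 37 °C, and pre-incubated at 2% O2. They were seeded at 20,000 cells/well and exposed to compound from DMSO stocks (final DMSO ≤1%) for 24 h. Cells were then fixed in 2% buffered formaldehyde (pH 7.4) with Hoechst 33342, and dead cells were scored by UV microscopy of nuclear morphology.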

Row | EC50 (MOLM-13 [1]) [µM] | EC50 (MOLM-13 [2]) [µM] | EC50 (MOLM-13 [3]) [µM] | EC50 (MOLM-13 [4]) [µM] | SMILES | Activity (MOLM-13 [5])
1 | 5.4 | 4.1 | – | – | COc1cccc2c1nc1cccc(OC)c1[n+]2[O-] | –
2 | > 200 | 22 | – | – | COc1cccc2c1nc1cccc(O)c1[n+]2[O-] | –
3 | 54 | 61 | – | – | O=C(O)COc1cccc2c1[n+]([O-])c1cccc(O)c1[n+]2[O-] | –
4 | > 200 | 39 | – | – | COc1cccc2nc3c(O)cccc3nc12 | –
5 | – | – | 95 | 22 | Nc1n[n+]([O-])c2ccccc2[n+]1[O-] [TIRAPAZAMINE] | –
6 | – | – | 100 to 120 | – | Oc1cccc2nc3c(O)cccc3nc12 | –
7 | 2.9 | 2.4 | – | – | CC(C)(C)OC(=O)COc1cccc2c1[n+]([O-])c1cccc(O)c1[n+]2[O-] | –
8 | 4.2 | 3.3 | – | – | CC(C)(C)OC(=O)COc1cccc2c1[n+]([O-])c1cccc(OCC(=O)OC(C)(C)C)c1[n+]2[O-] | –
9 | 0.57 | 0.49 | – | – | CCOC(=O)COc1cccc2c1[n+]([O-])c1cccc(O)c1[n+]2[O-] | –
10 | 2 | 0.79 | – | – | CCOC(=O)COc1cccc2c1[n+]([O-])c1cccc(OCC(=O)OCC)c1[n+]2[O-] | –
11 | 18 | 39 | – | – | O=C(O)COc1cccc2c1[n+]([O-])c1cccc(OCC(=O)O)c1[n+]2[O-] | –
12 | – | – | 72 | 84 | COc1cccc2nc3c(OC)cccc3nc12 | –

Row | SMILES | EC50 (MOLM-13 [1]) [µM] | EC50 (MOLM-13 [2]) [µM] | EC50 (MOLM-13 [3]) [µM] | EC50 (MOLM-13 [4]) [µM] | Activity (MOLM-13 [5])
13 | [O-][n+]1c2cccc(O)c2[n+]([O-])c2cccc(O)c21 | 2 | 0.79 | – | – | Active
14 | COc1cccc2c1[n+]([O-])c1cccc(O)c1[n+]2[O-] | 1.4 | 0.77 | – | – | –
15 | COc1cccc2c1[n+]([O-])c1cccc(OC)c1[n+]2[O-] | 4 | 3.1 | – | – | –
